13 compounds from paper PMC6568325 (ACS chemical biology, 2018) can be followed below.

Assay [1] addresses T1, CjMTAN (Campylobacter jejuni subsp. jejuni, UniProt Z9IB28FKP7). The assay can be described thus: CjMTAN inhibition by transition-state analogues. The class given is biochemical. Conditions: for Ki: from initial rates, MTA 1 mM, 25 °C, pH 7.4.
Assay [2] deals with T1, CjMTAN. The assay can be described thus: CjMTAN substrate specificity, steady-state kinetics. Type of assay: biochemical. The conditions noted are these: 25 °C; for Km / kcat: substrate of CjMTAN, 50 mM Hepes-KOH pH 7.4; for h (Hill coefficient): substrate saturation, sigmoidal fit, pH 7.4. The essentials: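 Recombinant N-terminally His6-tagged CjMTAN from strain 81-176, expressed in E. coli and Ni-NTA purified. Substrate varied from 1 to 100 µM, with stock concentrations set by A260. Reaction contained 1 U xanthine oxidase to convert released adenine to 2,8-dihydroxyadenine, read at 305 nm (15.5 mM–1 cm–1). Started with 50 nM enzyme and followed up to 5 min. Initial rates in duplicate or triplicate, fitted to Michaelis-Menten and/or allosteric sigmoidal equations.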

In assay [3] the test system is C. jejuni. In words: C. jejuni growth IC50 in liquid culture media. Conditions: Campylobacter jejuni, 16.4 h, read-out: IC50 C. jejuni growth. Type of assay: cell-based.
Assay [4] relates to C. jejuni. In words: C. jejuni growth IC50 on Mueller-Hinton agar. The class given is cell-based. Conditions: Campylobacter jejuni, 144 h, read-out: IC50 C. jejuni growth.

In general, Ki refers to the dissociation constant of the complex between target and ligand, obtained from inhibition or displacement. In turn, 5′-deoxy-5′-Pro-DADMe-ImmA [PDIA] had a Ki at CjMTAN [1] of 5.1 ± 0.6 nM.

For orientation: Km means the substrate concentration at which the rate is half of its maximum. Broadly, the kcat is the number of substrate molecules converted per active site and unit of time at saturation. Consider 5′-methylthioadenosine, for which, on CjMTAN [2], the Km worked out at 7.1 ± 0.7 µM and the kcat amounted to 0.80 ± 0.02 s⁻¹. With `C[C@H]1O[C@@H](n2cnc3c(N)ncnc32)[C@H](O)[C@@H]1O` [5′-deoxyadenosine], at CjMTAN [2], the Km was found to be 21.4 ± 1.3 µM, the kcat was found to be 0.92 ± 0.02 s⁻¹ and the “h (Hill coefficient)” value is reported as 1.8 ± 0.2. On to `Nc1ncnc2c1ncn2[C@@H]1O[C@H](CCC(=O)c2cccc(C(=O)O)c2)[C@@H](O)[C@H]1O` [6-amino-6-deoxyfutalosine], for which, on CjMTAN [2], the Km turned out to be 3.5 ± 0.4 µM and the catalytic constant (kcat) came out at 0.27 ± 0.01 s⁻¹. For `CCCCSC[C@H]1CN(Cc2c[nH]c3c(N)ncnc23)C[C@@H]1O` [BTDIA, BuS-DADMe-ImmA], the slow-onset inhibition entry at CjMTAN [1] (CjMTAN) was “slow-onset tight-binding inhibitors”. The same compound yielded a Ki on CjMTAN [1] of 4.1 ± 1 nM.

Regarding `Nc1ncnc2c(CN3C[C@H](CO)[C@@H](O)C3)c[nH]c12` [DIA], at CjMTAN [1] (MTDIA 2.9 nM vs DIA 2.7 μM), the “fold difference in affinity between MTDIA and DIA” value is on record as around 1000 fold. This compound came in with a Ki on CjMTAN [1] of 2610 ± 332 nM.

The IC50 is the concentration needed to halve the response being measured. As to `CNC(C)C1CCC(N)C(OC2C(N)CC(N)C(OC3OCC(C)(O)C(NC)C3O)C2O)O1` (centres unmarked) [Gentamicin], the IC50 in the assay on C. jejuni [3] was 2100 ± 100 nM; in the assay on C. jejuni [4] it was 390 ± 60 nM.

With `CSC[C@H]1N[C@@H](c2c[nH]c3c(N)ncnc23)[C@H](O)[C@@H]1O` [MTIA], at CjMTAN [1], the Ki stood at 32.3 ± 3.4 nM.

Take `CSC[C@H]1O[C@@H](n2ccc3c(N)ncnc32)[C@H](O)[C@@H]1O` [MTT]: the Ki on CjMTAN [1] is 22100 ± 6080 nM. In turn, `Nc1ncnc2c(CN3CC(O)C(CSc4ccccc4)C3)c[nH]c12` (centres unmarked) [PhTDIA] returned a Ki on CjMTAN [1] of 5.3 ± 0.3 nM. Turning to `Nc1ncnc2c1ncn2[C@@H]1O[C@H](CSCC[C@H](N)C(=O)O)[C@@H](O)[C@H]1O` [S-5′-Adenosyl-L-homocysteine, S-5′-adenosyl-L-homocysteine], at CjMTAN [2], the Km is 12.2 ± 1.5 µM, the kcat worked out at 0.55 ± 0.03 s⁻¹ and the “h (Hill coefficient)” value was found to be 2.6 ± 0.7. Take `Nc1ncnc2c1ncn2[C@@H]1O[C@H](CO)[C@@H](O)[C@H]1O` [adenosine]: at CjMTAN [2], the Km was determined as 7.5 ± 0.6 µM and the catalytic constant (kcat) was 0.30 ± 0.01 s⁻¹.

As for `Nc1ncnc2c(CN3CC(O)C(CSc4ccc(Cl)cc4)C3)c[nH]c12` (centres unmarked) [pCPTDIA], the affinity on CjMTAN [1], expressed as Ki, was 4.8 ± 0.3 nM.
